This is an account of results in paper PMC4976638 (Biochemistry, 2016).

Data set [1] in a line: Solubility in DMSO. It is filed as physicochemical.
Data set [2] deals with T1, apoE3 (Homo sapiens, UniProt P02649). The data set can be described thus: Quenching of ANS fluorescence, apoE3. The class given is binding. As to conditions: Apparent dissociation constant Kd, Using ANS, PBS pH 7.4, 25 °C. Summed up: (§1)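 Unlabelled apoE raises ANS fluorescence. Test compound was titrated stepwise into the apoE–ANS mixture after a 1 h room-temperature protein preincubation, and quenching of ANS fluorescence gave an apparent Kd. Buffer: 10 mM phosphate pH 7.4, 150 mM NaCl, 1 mM DTT, 1 mM EDTA, 25 °C.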

Data set [3] concerns the target T2, apoE4 (Homo sapiens, UniProt P02649, C130R). The data set can be described thus: SYPRO Orange displacement titration, apoE4. The class given is binding. As to conditions: Apparent dissociation constant Kd, Using SYPRO Orange, PBS pH 7.4, 25 °C. Summed up:
(§2)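 Adding apoE to SYPRO Orange increases its fluorescence and shifts the emission maximum to 575 nm. After a 1 h room-temperature protein preincubation, test compound was titrated stepwise and the decrease in SYPRO Orange fluorescence was fitted for an apparent Kd. Buffer: 10 mM phosphate pH 7.4, 150 mM NaCl, 1 mM DTT, 1 mM EDTA, 25 °C.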

Data set [4] deals with T2, apoE4. The data set can be described thus: Analytical ultracentrifugation sedimentation velocity. As to conditions: 10 μM apoE4, 10 or 20 μM EZ-482, PBS. In outline:
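Recombinant apoE4 was expressed in E. coli BL21(DE3) as a His-tagged thioredoxin fusion, cleaved with PreScission protease (leaving N-terminal Gly-Pro), and dialysed into PBS. For sedimentation velocity, 10 μM apoE4 was run with 0, 10 or 20 μM test compound in PBS in a double-sector centerpiece (1.2 cm path), with absorbance at 290 nm recorded in continuous mode.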

Data set [5] addresses T2, apoE4. The data set can be described thus: Quenching of ANS fluorescence, apoE4. It is filed as binding. Summed up:
as §1

Data set [6] addresses apoE4 (Homo sapiens, UniProt P02649, C130R/S157C). The class given is binding. Summed up:
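Alexa488-maleimide labelled the apoE4 S139C mutant after 20 mM DTT reduction (1–2 h, 37 °C), with a 10-fold molar dye excess overnight at 4 °C (>90% labelling). Labelled protein was preincubated 1 h at room temperature, then titrated stepwise with test compound to follow fluorescence decrease. Unlabelled apoE3 was then added. Buffer: 10 mM phosphate pH 7.4, 150 mM NaCl, 1 mM DTT, 1 mM EDTA, 25 °C.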

Data set [7] concerns the target T2, apoE4. The data set can be described thus: Differential hydrogen-deuterium exchange MS, apoE4. As to conditions: 1 μM WT apoE4, 25 μM EZ-482, 25 °C. The class given is binding.
The target of data set [8] is T1, apoE3. The data set can be described thus: Differential hydrogen-deuterium exchange MS, apoE3. It is filed as binding. In outline:
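ApoE3 stock (10 μM in PBS, 2 mM DTT) was incubated 2 h at 25 °C with test compound […]; controls had 2% DMSO. Exchange ran in D₂O PBS (pD 7.4, 25 °C, 30 s–30 min), with 1 μM apoE and 25 μM compound. Quench used fungal XIII/urea/formic acid on ice, then pepsin digestion, C18 LC and ESI-QTOF MS. Duplicates; 48 h back-exchange correction.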

Data set [9] deals with apoE3 (Homo sapiens, UniProt P02649, A303C). The data set can be described thus: Fluorescence of TMR-labeled apoE3. The class given is binding. Summed up:
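ApoE3 A285C was labelled with TMR maleimide (dye:protein 1:1; native Cys112 possibly also labelled). It was preincubated 1 h at room temperature, then titrated stepwise with test compound while fluorescence was monitored to derive an apparent Kd. Buffer: 20 mM HEPES pH 7.4, 150 mM NaCl, 1 mM DTT, 1 mM EDTA, 25 °C.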

In data set [10] the target is T1, apoE3. The data set can be described thus: SYPRO Orange displacement titration, apoE3. The class given is binding. As to conditions: Apparent dissociation constant Kd, Using SYPRO Orange, PBS pH 7.4, 25 °C. Summed up: as §2

T1 sequence (P02649 19-317): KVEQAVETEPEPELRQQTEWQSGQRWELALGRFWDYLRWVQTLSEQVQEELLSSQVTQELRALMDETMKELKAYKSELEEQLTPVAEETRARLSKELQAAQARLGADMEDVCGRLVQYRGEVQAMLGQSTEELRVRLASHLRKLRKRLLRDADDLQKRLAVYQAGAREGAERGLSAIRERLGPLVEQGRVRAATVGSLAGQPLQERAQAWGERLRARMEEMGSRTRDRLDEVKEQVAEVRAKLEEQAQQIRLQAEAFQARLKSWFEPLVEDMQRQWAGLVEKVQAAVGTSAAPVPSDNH
T2 sequence (P02649 19-317 C130R): as the sequence (P02649 19-317) above, with C112R counted along it
apoE4 (Homo sapiens, UniProt P02649, C130R/S157C), sequence (P02649 19-317 C130R/S157C): as the sequence (P02649 19-317) above, with C112R, S139C counted along it
apoE3 (Homo sapiens, UniProt P02649, A303C), sequence (P02649 19-317 A303C): as the sequence (P02649 19-317) above, with A285C counted along it

On to `Cn1nc(CC(=O)Nc2cc(S(=O)(=O)Nc3cccc(Cl)c3)ccc2O)c2ccccc2c1=O` [EZ-482, N-{5-[(3-chlorophenyl)sulfamoyl]-2-hydroxyphenyl}-2-(3-methyl-4-oxo-3,4-dihydrophthalazin-1-yl)acetamide], for which the “Solubility in DMSO” value in data set [1] is reported as “reasonably soluble in DMSO”. For the same molecule, the Kd in [2] worked out at 5.6 ± 0.7 µM; in [3] it was 7.6 ± 0.4 µM; in [5], 7.5 ± 1 µM; in [6], 7.5 µM; in data set [9], 7 ± 0.35 µM; in data set [10], 7.3 ± 0.53 µM. Besides, the “Effect on distribution of apoE oligomers” value in data set [4] is given as “essentially unaffected”. Further, the “Binding site by HDX protection, apoE4” value in data set [7] was “Large protection was observed only in the C-terminal domain (229–235/234–243 and 258–265)”. Besides, the “N-terminal allosteric effect by HDX, apoE3” value in data set [8] (1 μM WT apoE3, 25 μM EZ-482, 25 °C) was “apoE3 N-terminal remained unaffected”. Also, the “Binding site by HDX protection, apoE3” value in data set [8] (1 μM WT apoE3, 25 μM EZ-482 or 1X SYPRO Orange, 25 °C) was “Large protection was observed only in the C-terminal domain (229–235/234–243 and 258–265)”.
